Source: ChEMBL document CHEMBL4680248 (Eur J Med Chem, 2020)
Calls of active or inactive are those of the source. The calls are words filed in the database; no cut-off is given here.

Experiments:
[1] = molecular target: T1, GABA-A receptor; alpha-1/beta-3/gamma-2 (Homo sapiens, UniProt P14867+P18507+P28472); assay: Positive allosteric modulation of GABAA alpha1beta3gamma2L in HEK cell plasma membrane assessed as increase in [3H]muscimol binding measured after 10 mins by liquid scintillation counting method; assay type: cell membranes
T1 sequence (P14867 whole entry): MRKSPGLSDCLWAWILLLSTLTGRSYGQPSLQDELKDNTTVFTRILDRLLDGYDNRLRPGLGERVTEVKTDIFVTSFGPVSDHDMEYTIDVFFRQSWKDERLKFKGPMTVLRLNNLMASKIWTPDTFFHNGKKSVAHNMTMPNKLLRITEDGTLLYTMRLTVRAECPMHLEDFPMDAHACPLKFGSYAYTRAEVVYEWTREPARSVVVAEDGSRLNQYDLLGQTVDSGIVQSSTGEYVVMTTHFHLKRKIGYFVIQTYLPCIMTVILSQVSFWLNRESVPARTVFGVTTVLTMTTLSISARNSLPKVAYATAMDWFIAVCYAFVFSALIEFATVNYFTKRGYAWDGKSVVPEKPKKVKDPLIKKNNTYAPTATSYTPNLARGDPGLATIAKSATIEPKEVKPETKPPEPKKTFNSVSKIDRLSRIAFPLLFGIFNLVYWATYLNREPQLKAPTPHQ
T1 sequence (P18507 whole entry): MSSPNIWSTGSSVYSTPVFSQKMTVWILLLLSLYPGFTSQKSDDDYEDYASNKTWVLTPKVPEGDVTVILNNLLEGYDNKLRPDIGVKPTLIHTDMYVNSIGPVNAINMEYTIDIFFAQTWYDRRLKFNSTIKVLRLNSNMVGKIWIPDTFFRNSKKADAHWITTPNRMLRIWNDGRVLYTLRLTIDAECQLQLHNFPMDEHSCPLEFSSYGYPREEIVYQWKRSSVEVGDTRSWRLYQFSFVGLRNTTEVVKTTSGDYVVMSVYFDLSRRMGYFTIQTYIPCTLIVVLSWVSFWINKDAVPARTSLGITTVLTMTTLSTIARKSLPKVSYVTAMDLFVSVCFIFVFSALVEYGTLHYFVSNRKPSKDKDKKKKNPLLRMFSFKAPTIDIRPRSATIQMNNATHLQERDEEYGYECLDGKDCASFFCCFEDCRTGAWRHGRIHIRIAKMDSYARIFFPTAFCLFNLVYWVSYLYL
T1 sequence (P28472 whole entry): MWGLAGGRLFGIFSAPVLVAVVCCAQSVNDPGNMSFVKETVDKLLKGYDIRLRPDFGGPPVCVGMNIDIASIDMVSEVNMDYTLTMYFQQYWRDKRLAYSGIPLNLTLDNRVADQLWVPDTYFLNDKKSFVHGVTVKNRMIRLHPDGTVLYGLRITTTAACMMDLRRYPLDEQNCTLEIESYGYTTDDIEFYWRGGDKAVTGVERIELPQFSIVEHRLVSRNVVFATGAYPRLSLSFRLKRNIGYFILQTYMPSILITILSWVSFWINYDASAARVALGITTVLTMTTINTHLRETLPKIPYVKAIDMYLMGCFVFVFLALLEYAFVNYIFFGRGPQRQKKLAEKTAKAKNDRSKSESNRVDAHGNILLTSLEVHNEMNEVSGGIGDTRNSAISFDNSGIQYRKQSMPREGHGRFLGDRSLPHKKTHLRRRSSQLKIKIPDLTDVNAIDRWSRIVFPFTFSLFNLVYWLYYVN
How it was run: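 HEK293 membranes (100 μg protein) from tetracycline-inducible cells expressing FLAG-tagged human receptors. Incubated 10 min with 2 nM [3H]muscimol (final) and modulator in 10 mM phosphate, 200 mM KCl, 1 mM EDTA, pH 7.4. Filtered on PEI-treated GF/B filters and washed twice with cold buffer. EC50 from fitting a logistic equation (Eqn 1) to pooled concentration-response points from independent experiments.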

[2] = molecular target: T1, GABA-A receptor; alpha-1/beta-3/gamma-2; assay: Inhibition of [3H]R-mTFD-MPAB labelling of GABAA alpha1beta3gamma2L (unknown origin) expressed in Xenopus laevis oocytes assessed as reduction in photoincorporation at M227 residues of beta3 subunit measured after 30 mins in presence of GABA by liquid scintillation counting method; assay type: cell-based
Xenopus laevis = assay: Anesthetic activity in Xenopus laevis tadpoles assessed as increase in loss of righting reflex incubated for 30 to 60 mins; assay type: functional, organism-based
[3] = molecular target: T1, GABA-A receptor; alpha-1/beta-3/gamma-2; assay: Inhibition of [3H]azietomidate labelling of GABAA alpha1beta3gamma2L (unknown origin) expressed in Xenopus laevis oocytes assessed as reduction in photoincorporation at M236 residues of alpha1 subunit measured after 30 mins in presence of GABA by liquid scintillation counting method; assay type: cell-based, Oocyte
[4] = molecular target: T1, GABA-A receptor; alpha-1/beta-3/gamma-2; assay: Positive allosteric modulation of GABAA alpha1beta3gamma2L (unknown origin) expressed in Xenopus laevis oocytes assessed as increase in GABA-induced current by two microelectrode voltage-clamp electrophysiology; assay type: cell-based, Oocyte
How it was run: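 Human subunit mRNA (0.5–1 ng, α:β:γ 1:1:5) injected into Xenopus oocytes, recorded about 24 h later. Two-electrode voltage clamp at −50 mV, room temperature, ND96 pH 7.6.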

[5] = Toxicity in Xenopus laevis tadpoles
[6] = molecular target: T1, GABA-A receptor; alpha-1/beta-3/gamma-2; assay: Inhibition of [3H]pTFD-di-iPr-BnOH labelling of GABAA alpha1beta3gamma2L (unknown origin) expressed in Xenopus laevis oocytes assessed as reduction in photoincorporation at beta subunit measured after 30 mins in presence of GABA by liquid scintillation counting method; assay type: cell-based
[7] = molecular target: T2, GABA-A receptor alpha-1/beta-3 (Homo sapiens, UniProt P14867+P28472); assay: Positive allosteric modulation of GABAA alpha1beta3 in HEK cell plasma membrane assessed as increase in [3H]muscimol binding measured after 10 mins by liquid scintillation counting method; assay type: cell membranes
T2 sequence (P14867 whole entry): T1 sequence (P14867 whole entry)
T2 sequence (P28472 whole entry): T1 sequence (P28472 whole entry)
How it was run: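 Native membranes from tetracycline-inducible HEK293 cells expressing FLAG-tagged human receptors (100 μg protein), [3H]muscimol 2 nM final, plus modulator in 10 mM phosphate, 200 mM KCl, 1 mM EDTA, pH 7.4; 10 min incubation, filtration on PEI-treated GF/B filters, two cold washes. Concentration-response curves from independent experiments fitted to a Hill equation for EC50 and nH.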

Oocyte [8] = assay: Positive allosteric modulation of GABAA alpha1beta3gamma2L I242W mutant (unknown origin) expressed in Xenopus laevis oocytes assessed as increase in GABA-induced current at 8 uM by two microelectrode voltage-clamp electrophysiology; assay type: cell-based; settings: Homo sapiens, filed as positive allosteric modulator
Oocyte [9] = assay type: cell-based; settings: Homo sapiens, filed as positive allosteric modulator, dose 8.0 µM
Oocyte [10] = assay: Positive allosteric modulation of GABAA alpha1beta3gamma2L S270I mutant (unknown origin) expressed in Xenopus laevis oocytes assessed as increase in GABA-induced current at 8 uM by two microelectrode voltage-clamp electrophysiology; assay type: cell-based; settings: Homo sapiens
Oocyte [11] = assay: Positive allosteric modulation of GABAA alpha1beta3gamma2L M227W mutant (unknown origin) expressed in Xenopus laevis oocytes assessed as increase in GABA-induced current at 8 uM by two microelectrode voltage-clamp electrophysiology; assay type: cell-based; settings: Homo sapiens, filed as positive allosteric modulator
Oocyte [12] = assay: Positive allosteric modulation of GABAA alpha1beta3gamma2L S280W mutant (unknown origin) expressed in Xenopus laevis oocytes assessed as increase in GABA-induced current at 8 uM by two microelectrode voltage-clamp electrophysiology; assay type: cell-based; settings: Homo sapiens

CC(C)c1cccc(C(C)C)c1CO
EC50 [1]: 40 µM | IC50 [2]: 243 µM | EC50 (Xenopus laevis): 16 µM | IC50 [3]: 92 µM

OCc1ccccc1 [BENZYL ALCOHOL]
EC50 [1]: > 50000 µM | EC50 (Xenopus laevis): 2000 µM

CC(C)c1cc(C2(C(F)(F)F)N=N2)cc(C(C)C)c1CO
EC50 [4]: 10 µM | LC50 [5]: 3.6 µM | EC50 [1]: 7.4 µM | IC50 [2]: 26 µM | EC50 (Xenopus laevis): 2.5 µM | IC50 [3]: 460 µM | IC50 [6]: 18 µM | EC50 [7]: 2.9 µM

OCc1ccc(C2(C(F)(F)F)N=N2)cc1
EC50 [1]: 700 µM | IC50 [2]: 465 µM | EC50 (Xenopus laevis): 28 µM | IC50 [3]: 305 µM

CC(C)c1cccc(C(C)C)c1O [PROPOFOL]
EC50 [1]: 5.4 µM | IC50 [2]: 44 µM | EC50 (Xenopus laevis): 0.63 µM | IC50 [3]: 8 µM | IC50 [6]: 32 µM

C=CCC1(c2cccc(C3(C(F)(F)F)N=N3)c2)C(=O)NC(=O)N(C)C1=O (stereo not drawn)
Activity (Oocyte [8]): Active | Activity (Oocyte [9]): Active | Activity (Oocyte [10]): inactive | Activity (Oocyte [11]): Active | Activity (Oocyte [12]): inactive
